Reference: ChEMBL document CHEMBL4842317, “Discovery of novel 3-hydroxyandrosta-5,7-Diene-17-Carboxylic acid derivatives as anti-inflammatory bowel diseases (IBD) agents” (Eur J Med Chem, 2021)
Active and inactive are the calls of the source. The rule behind the calls is not given here.

Assays:
[1] = system: RAW264.7; experiment: Cytotoxicity against mouse RAW264.7 cells assessed as reduction in cell viability at 3 to 100 uM incubated for 24 hrs in presence of LPS by MTT assay; assay type: cell-based; conditions: raw264.7, 24 h, dose 3-100 µM
How it was run: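 RAW 264.7 cells are seeded at 1.0 × 10^4 per well and incubated overnight. Compounds are added at concentrations from 100 μM downward, with or without LPS (100 ng/mL), for 24 h. MTT (0.5 mg/mL) is added for 4 h and the formazan is dissolved in DMSO for the read-out.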

[2] = system: RAW264.7; experiment: Antiinflammatory activity against mouse RAW264.7 cells assessed as inhibition of LPS-induced COX2 mRNA expression at 20 uM incubated for 8 hrs in presence of LPS by qRT-PCR analysis; assay type: functional, cell-based
How it was run: (§1)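 RAW 264.7 cells are grown 12 h in six-well plates, then exposed to LPS (100 ng/ml) plus compound for 8 h. Reverse transcription is followed by SYBR Green qPCR with GAPDH as internal control. Relative expression is calculated by 2^-ΔΔCT versus the untreated control. Mean + SD from three independent experiments.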

[3] = system: RAW264.7; experiment: Antiinflammatory activity against mouse RAW264.7 cells assessed as inhibition of LPS-induced iNOS mRNA expression incubated for 8 hrs in presence of LPS by qRT-PCR analysis; assay type: functional, cell-based; conditions: dose 0.31-20 µM; how it was run: as §1
[4] = system: RAW264.7; experiment: Antiinflammatory activity against mouse RAW264.7 cells assessed as inhibition of LPS-induced COX2 mRNA expression incubated for 8 hrs in presence of LPS by qRT-PCR analysis; assay type: functional, cell-based; conditions: dose 0.31-20 µM; how it was run: as §1
[5] = system: RAW264.7; experiment: Antiinflammatory activity against mouse RAW264.7 cells assessed as decrease in LPS-induced IL-1beta mRNA expression at 20 uM in presence of LPS by qRT-PCR analysis; assay type: functional, cell-based; how it was run: as §1
[6] = system: RAW264.7; experiment: Antiinflammatory activity against mouse RAW264.7 cells assessed as decrease in LPS-induced IL-6 mRNA expression at 20 uM in presence of LPS by qRT-PCR analysis; assay type: functional, cell-based; how it was run: as §1
[7] = system: RAW264.7; experiment: Antiinflammatory activity against mouse RAW264.7 cells assessed as decrease in LPS-induced TNF-alpha mRNA expression at 20 uM in presence of LPS by qRT-PCR analysis; assay type: functional, cell-based; how it was run: as §1
[8] = system: RAW264.7; experiment: Antiinflammatory activity against mouse RAW264.7 cells assessed as inhibition of LPS-induced MCP-1 mRNA expression at 20 uM in presence of LPS by qRT-PCR analysis; assay type: functional, cell-based; how it was run: as §1
[9] = system: RAW264.7; experiment: Antiinflammatory activity against mouse RAW264.7 cells assessed as inhibition of LPS-induced IL-6 production measured after 24 hrs in presence of LPS by ELISA; assay type: functional, cell-based; conditions: dose 0.31-20 µM
How it was run: (§2)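 RAW 264.7 cells are seeded at 2 × 10^5 per well, grown 12 h, and given 100 ng/mL LPS with compound at 0.31 to 20 μM for 24 h. Supernatant IL-1β and IL-6 are quantified by ELISA. Mean + SD, n = 3.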

[10] = system: RAW264.7; experiment: Antiinflammatory activity against mouse RAW264.7 cells assessed as inhibition of LPS-induced IL-1 beta production measured after 24 hrs in presence of LPS by ELISA; assay type: functional, cell-based; conditions: dose 0.31-20 µM; how it was run: as §2
[11] = system: RAW264.7; experiment: Antiinflammatory activity against mouse RAW264.7 cells assessed as decrease in LPS-induced NF-kappB mRNA expression at 20 uM in presence of LPS by qRT-PCR analysis; assay type: functional, cell-based; how it was run: as §1
[12] = system: RAW264.7; experiment: Antiinflammatory activity against mouse RAW264.7 cells assessed as decrease in LPS-induced NF-kappB mRNA expression in presence of LPS by qRT-PCR analysis; assay type: functional, cell-based; conditions: dose 0.31-20 µM; how it was run: as §1
[13] = system: RAW264.7; experiment: Inhibition of PI3K/Akt signaling in mouse RAW264.7 cells assessed as inhibition of LPS-induced Akt phosphorylation by measuring increase in Akt level at 1.25 uM in presence of LPS by western blot analysis; assay type: cell-based
How it was run: (§3)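 Lysates of LPS-stimulated RAW 264.7 cells (20–30 μg protein) are run on 10% SDS-PAGE, blotted, blocked with 5% milk, probed overnight at 4 °C (1:5,000), then detected with HRP secondary and ECL. Actin, GAPDH or H3 (nuclear fraction) serve as loading controls, with densitometry ratios. Blots are representative of three independent experiments; mean + SD (n = 3).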

[14] = system: RAW264.7; experiment: Inhibition of PI3K/Akt signaling in mouse RAW264.7 cells assessed as inhibition of LPS-induced NFkappB p-p65 accumulation in presence of LPS by western blot analysis; assay type: cell-based; conditions: dose 0.31-20 µM; how it was run: as §3
[15] = system: Mus musculus; experiment: Antiinflammatory activity against DSS-induced colitis C57BL/6 mouse model assessed as attenuation of colon length shortening at 50 mg/kg, ip administered for 7 days; assay type: functional, organism-based; conditions: time 7.0 day
How it was run: (§4)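 Male C57BL/6 mice, 6 weeks old, 5 per group, given 3.5% DSS in drinking solution with intraperitoneal drug in saline/castor oil/ethanol/DMSO (70:10:15:5) daily for 7 days. Colons are photographed after sacrifice by cervical dislocation for gross assessment.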

[16] = system: Mus musculus; experiment: Antiinflammatory activity against DSS-induced colitis C57BL/6 mouse model assessed as attenuation of colon length shortening at 25 mg/kg, ip administered for 7 days; assay type: functional, organism-based; conditions: time 7.0 day; how it was run: as §4
[17] = system: Mus musculus; experiment: Antiinflammatory activity against DSS-induced colitis C57BL/6 mouse model assessed as colon with intact structure with few inflammatory cells at 50 to 100 mg/kg, ip administered for 7 days by hematoxylin and eosin staining based microscopic analysis; assay type: functional, organism-based; conditions: dose 50-100 mg/kg, time 7.0 day
How it was run: (§5)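 DSS colitis (3.5% DSS, male C57BL/6 mice, n=5 per group) with 7-day intraperitoneal dosing in saline/castor oil/ethanol/DMSO vehicle. Colons are fixed in formalin, paraffin-embedded and stained with H&E (viewed at 200X). Separately, sections undergo CD86 immunohistochemistry (citrate antigen retrieval, 3% H2O2 block, 1:200 primary and HRP secondary, hematoxylin counterstain) viewed at 400X.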

[18] = system: Mus musculus; experiment: Antiinflammatory activity against DSS-induced colitis C57BL/6 mouse assessed as decrease in IL-1beta level in colon at 50 mg/kg, ip administered for 7 days; assay type: functional, organism-based; conditions: time 7.0 day
How it was run: (§6)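 Male C57BL/6 mice, 6 weeks old, 5 per group, given 3.5% DSS solution plus daily intraperitoneal drug (100 μL, in saline/castor oil/ethanol/DMSO 70:10:15:5) for 7 days. Colons collected after sacrifice. IL-1β is normalised per milligram of colonic protein. p-IκB-α and p-p65 in colonic protein are measured by Western blot. Bars give mean + SD.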

[19] = system: Mus musculus; experiment: Antiinflammatory activity against DSS-induced colitis C57BL/6 mouse assessed as decrease in IL-1beta level in colon at 25 mg/kg, ip administered for 7 days; assay type: functional, organism-based; conditions: time 7.0 day; how it was run: as §6
[20] = system: Mus musculus; experiment: Antiinflammatory activity against DSS-induced colitis C57BL/6 mouse assessed as decrease in p-p65 level in colon at 25 mg/kg, ip administered for 7 days by western blot analysis; assay type: functional, organism-based; conditions: time 7.0 day; how it was run: as §6
[21] = system: Mus musculus; experiment: Antiinflammatory activity against DSS-induced colitis C57BL/6 mouse model assessed as reduction in scores of stool consistency and bleeding at 25 to 100 mg/kg, ip administered for 7 days by immunohistochemistry analysis; assay type: functional, organism-based; conditions: dose 25-100 mg/kg, time 7.0 day
[22] = system: Mus musculus; experiment: Antiinflammatory activity against DSS-induced colitis C57BL/6 mouse model assessed as dispersed CD86-positive cells in colon at 25 to 100 mg/kg, ip administered for 7 days by hematoxylin and eosin staining based microscopic analysis; assay type: functional, organism-based; conditions: dose 25-100 mg/kg, time 7.0 day; how it was run: as §5

With `C[C@]12CC[C@H]3[C@@H](CC=C4C[C@@H](O)CC[C@@]43C)[C@@H]1CC[C@@H]2C(=O)n1ccnc1` the Activity [1] was “Non-Toxic”, the Activity [2] was “Active” and the Activity [3] was “Dose-Dependent Effect”. For the same compound, the Activity [4] was “Dose-Dependent Effect”, the Activity [5] was “Active” and the Activity [6] was “Active”. For the same compound, the Activity [7] was “inactive”, the Activity [8] was “Active” and the Activity [9] was “Dose-Dependent Effect”. The Activity [10] was “Dose-Dependent Effect”, the Activity [11] was “Active” and the Activity [12] was “Dose-Dependent Effect”. The inhibition [13] was “Active”, the inhibition [14] was “Dose-Dependent Effect” and the Activity [15] was “Active”. For the same compound, the Activity [16] was “Active”, the Activity [17] was “Active” and the Activity [18] was “Active”. The Activity [19] was “Active”, the Activity [20] was “Active” and the Activity [21] was “Active”. For the same compound, the Activity [22] was “Active”.
